Results: publication PMC5084670 (Cancer Science, 2016)

Assay: Phase I dose-escalation study: safety, adverse events
Type: in vivo, human
Procedure, shortened: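 Oral test compound was given once daily in 28-day cycles after a 7-day single-dose run-in, in Japanese and Hong Kong/Taiwan groups escalated separately. Toxicity was graded by CTCAE v3.0 using laboratory tests, physical examination, vital signs, weight and periodic ECG. DLTs were grade 3–4 events over the run-in plus cycle 1. MTD was set by an adaptive Bayesian logistic regression model with overdose control.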

[1] = group 2, 400 mg q.d. (n = 12), All grades
[2] = group 2, 400 mg q.d. (n = 12), Grade 3
[3] = group 2, 400 mg q.d. (n = 12), Grade 4
[4] = group 2, 600 mg q.d. (n = 8), All grades
[5] = group 2, 600 mg q.d. (n = 8), Grade 3
[6] = group 2, 600 mg q.d. (n = 8), Grade 4
[7] = group 2, 800 mg q.d. (n = 4), All grades
[8] = group 2, 800 mg q.d. (n = 4), Grade 3
[9] = group 2, 800 mg q.d. (n = 4), Grade 4
[10] = group 2, All patients (n = 24), All grades
[11] = group 2, All patients (n = 24), Grade 3
[12] = group 2, All patients (n = 24), Grade 4

Cc1c(C(=O)Nc2ccc(N3C[C@@H](C)O[C@@H](C)C3)nc2)cccc1-c1ccc(OC(F)(F)F)cc1 [Sonidegib]
Dysgeusia (drug-related adverse event) [1]: 2 (17) n (%)
Fatigue (drug-related adverse event) [1]: 4 (33) n (%)
Hepatic function abnormal (drug-related adverse event) [1]: 2 (17) n (%)
Muscular weakness (drug-related adverse event) [1]: 0 (0) n (%)
Myalgia (drug-related adverse event) [1]: 2 (17) n (%)
Nausea (drug-related adverse event) [1]: 0 (0) n (%)
Pyrexia (drug-related adverse event) [1]: 0 (0) n (%)
Vomiting (drug-related adverse event) [1]: 0 (0) n (%)
Blood creatine kinase increased (drug-related adverse event) [2]: 1 (8) n (%)
Decreased appetite (drug-related adverse event) [2]: 0 (0) n (%)
Diarrhea (drug-related adverse event) [2]: 0 (0) n (%)
Dizziness (drug-related adverse event) [2]: 0 (0) n (%)
Dysgeusia (drug-related adverse event) [2]: 0 (0) n (%)
Fatigue (drug-related adverse event) [2]: 0 (0) n (%)
Hepatic function abnormal (drug-related adverse event) [2]: 0 (0) n (%)
Muscular weakness (drug-related adverse event) [2]: 0 (0) n (%)
Myalgia (drug-related adverse event) [2]: 0 (0) n (%)
Nausea (drug-related adverse event) [2]: 0 (0) n (%)
Pyrexia (drug-related adverse event) [2]: 0 (0) n (%)
Vomiting (drug-related adverse event) [2]: 0 (0) n (%)
Blood creatine kinase increased (drug-related adverse event) [3]: 1 (8) n (%)
Decreased appetite (drug-related adverse event) [3]: 0 (0) n (%)
Diarrhea (drug-related adverse event) [3]: 0 (0) n (%)
Dizziness (drug-related adverse event) [3]: 0 (0) n (%)
Dysgeusia (drug-related adverse event) [3]: 0 (0) n (%)
Fatigue (drug-related adverse event) [3]: 0 (0) n (%)
Hepatic function abnormal (drug-related adverse event) [3]: 0 (0) n (%)
Muscular weakness (drug-related adverse event) [3]: 0 (0) n (%)
Myalgia (drug-related adverse event) [3]: 0 (0) n (%)
Nausea (drug-related adverse event) [3]: 0 (0) n (%)
Pyrexia (drug-related adverse event) [3]: 0 (0) n (%)
Vomiting (drug-related adverse event) [3]: 0 (0) n (%)
Blood creatine kinase increased (drug-related adverse event) [4]: 3 (38) n (%)
Decreased appetite (drug-related adverse event) [4]: 3 (38) n (%)
Diarrhea (drug-related adverse event) [4]: 1 (13) n (%)
Dizziness (drug-related adverse event) [4]: 1 (13) n (%)
Dysgeusia (drug-related adverse event) [4]: 3 (38) n (%)
Fatigue (drug-related adverse event) [4]: 1 (13) n (%)
Hepatic function abnormal (drug-related adverse event) [4]: 2 (25) n (%)
Muscular weakness (drug-related adverse event) [4]: 1 (13) n (%)
Myalgia (drug-related adverse event) [4]: 3 (38) n (%)
Nausea (drug-related adverse event) [4]: 3 (38) n (%)
Pyrexia (drug-related adverse event) [4]: 1 (13) n (%)
Vomiting (drug-related adverse event) [4]: 2 (25) n (%)
Blood creatine kinase increased (drug-related adverse event) [5]: 0 (0) n (%)
Decreased appetite (drug-related adverse event) [5]: 0 (0) n (%)
Diarrhea (drug-related adverse event) [5]: 0 (0) n (%)
Dizziness (drug-related adverse event) [5]: 0 (0) n (%)
Dysgeusia (drug-related adverse event) [5]: 0 (0) n (%)
Fatigue (drug-related adverse event) [5]: 0 (0) n (%)
Hepatic function abnormal (drug-related adverse event) [5]: 1 (13) n (%)
Muscular weakness (drug-related adverse event) [5]: 0 (0) n (%)
Myalgia (drug-related adverse event) [5]: 1 (13) n (%)
Nausea (drug-related adverse event) [5]: 0 (0) n (%)
Pyrexia (drug-related adverse event) [5]: 0 (0) n (%)
Vomiting (drug-related adverse event) [5]: 0 (0) n (%)
Blood creatine kinase increased (drug-related adverse event) [6]: 1 (13) n (%)
Decreased appetite (drug-related adverse event) [6]: 0 (0) n (%)
Diarrhea (drug-related adverse event) [6]: 0 (0) n (%)
Dizziness (drug-related adverse event) [6]: 0 (0) n (%)
Dysgeusia (drug-related adverse event) [6]: 0 (0) n (%)
Fatigue (drug-related adverse event) [6]: 0 (0) n (%)
Hepatic function abnormal (drug-related adverse event) [6]: 0 (0) n (%)
Muscular weakness (drug-related adverse event) [6]: 0 (0) n (%)
Myalgia (drug-related adverse event) [6]: 0 (0) n (%)
Nausea (drug-related adverse event) [6]: 0 (0) n (%)
Pyrexia (drug-related adverse event) [6]: 0 (0) n (%)
Vomiting (drug-related adverse event) [6]: 0 (0) n (%)
DLT in cycle 1 (creatine kinase elevation) (group 2, 800 mg): single DLT
Blood creatine kinase increased (drug-related adverse event) [7]: 3 (75) n (%)
Decreased appetite (drug-related adverse event) [7]: 2 (50) n (%)
Diarrhea (drug-related adverse event) [7]: 1 (25) n (%)
Dizziness (drug-related adverse event) [7]: 1 (25) n (%)
Dysgeusia (drug-related adverse event) [7]: 1 (25) n (%)
Fatigue (drug-related adverse event) [7]: 3 (75) n (%)
Hepatic function abnormal (drug-related adverse event) [7]: 3 (75) n (%)
Muscular weakness (drug-related adverse event) [7]: 3 (75) n (%)
Myalgia (drug-related adverse event) [7]: 3 (75) n (%)
Nausea (drug-related adverse event) [7]: 2 (50) n (%)
Pyrexia (drug-related adverse event) [7]: 1 (25) n (%)
Vomiting (drug-related adverse event) [7]: 1 (25) n (%)
Blood creatine kinase increased (drug-related adverse event) [8]: 0 (0) n (%)
Decreased appetite (drug-related adverse event) [8]: 1 (25) n (%)
Diarrhea (drug-related adverse event) [8]: 0 (0) n (%)
Dizziness (drug-related adverse event) [8]: 0 (0) n (%)
Dysgeusia (drug-related adverse event) [8]: 0 (0) n (%)
Fatigue (drug-related adverse event) [8]: 2 (50) n (%)
Hepatic function abnormal (drug-related adverse event) [8]: 2 (50) n (%)
Muscular weakness (drug-related adverse event) [8]: 2 (50) n (%)
Myalgia (drug-related adverse event) [8]: 1 (25) n (%)
Nausea (drug-related adverse event) [8]: 0 (0) n (%)
Pyrexia (drug-related adverse event) [8]: 0 (0) n (%)
Vomiting (drug-related adverse event) [8]: 0 (0) n (%)
Blood creatine kinase increased (drug-related adverse event) [9]: 2 (50) n (%)
Decreased appetite (drug-related adverse event) [9]: 0 (0) n (%)
Diarrhea (drug-related adverse event) [9]: 0 (0) n (%)
Dizziness (drug-related adverse event) [9]: 0 (0) n (%)
Dysgeusia (drug-related adverse event) [9]: 0 (0) n (%)
Fatigue (drug-related adverse event) [9]: 0 (0) n (%)
Hepatic function abnormal (drug-related adverse event) [9]: 0 (0) n (%)
Muscular weakness (drug-related adverse event) [9]: 0 (0) n (%)
Myalgia (drug-related adverse event) [9]: 0 (0) n (%)
Nausea (drug-related adverse event) [9]: 0 (0) n (%)
Pyrexia (drug-related adverse event) [9]: 0 (0) n (%)
Vomiting (drug-related adverse event) [9]: 0 (0) n (%)
Blood creatine kinase increased (drug-related adverse event) [10]: 12 (50) n (%)
Decreased appetite (drug-related adverse event) [10]: 5 (21) n (%)
Diarrhea (drug-related adverse event) [10]: 2 (8) n (%)
Dizziness (drug-related adverse event) [10]: 2 (8) n (%)
Dysgeusia (drug-related adverse event) [10]: 6 (25) n (%)
Fatigue (drug-related adverse event) [10]: 8 (33) n (%)
Hepatic function abnormal (drug-related adverse event) [10]: 7 (29) n (%)
Muscular weakness (drug-related adverse event) [10]: 4 (17) n (%)
Myalgia (drug-related adverse event) [10]: 8 (33) n (%)
Nausea (drug-related adverse event) [10]: 5 (21) n (%)
Pyrexia (drug-related adverse event) [10]: 2 (8) n (%)
Vomiting (drug-related adverse event) [10]: 3 (13) n (%)
Blood creatine kinase increased (drug-related adverse event) [11]: 1 (4) n (%)
Decreased appetite (drug-related adverse event) [11]: 1 (4) n (%)
Diarrhea (drug-related adverse event) [11]: 0 (0) n (%)
Dizziness (drug-related adverse event) [11]: 0 (0) n (%)
Dysgeusia (drug-related adverse event) [11]: 0 (0) n (%)
Fatigue (drug-related adverse event) [11]: 2 (8) n (%)
Hepatic function abnormal (drug-related adverse event) [11]: 3 (13) n (%)
Muscular weakness (drug-related adverse event) [11]: 2 (8) n (%)
Myalgia (drug-related adverse event) [11]: 2 (8) n (%)
Nausea (drug-related adverse event) [11]: 0 (0) n (%)
Pyrexia (drug-related adverse event) [11]: 0 (0) n (%)
Vomiting (drug-related adverse event) [11]: 0 (0) n (%)
Blood creatine kinase increased (drug-related adverse event) [12]: 4 (17) n (%)
Decreased appetite (drug-related adverse event) [12]: 0 (0) n (%)
Diarrhea (drug-related adverse event) [12]: 0 (0) n (%)
Dizziness (drug-related adverse event) [12]: 0 (0) n (%)
Dysgeusia (drug-related adverse event) [12]: 0 (0) n (%)
Fatigue (drug-related adverse event) [12]: 0 (0) n (%)
Hepatic function abnormal (drug-related adverse event) [12]: 0 (0) n (%)
Muscular weakness (drug-related adverse event) [12]: 0 (0) n (%)
Myalgia (drug-related adverse event) [12]: 0 (0) n (%)
Nausea (drug-related adverse event) [12]: 0 (0) n (%)
Pyrexia (drug-related adverse event) [12]: 0 (0) n (%)
Vomiting (drug-related adverse event) [12]: 0 (0) n (%)
Maximum tolerated dose (MTD) (group 2, Bayesian logistic regression model, all grade 3 or 4 blood CK elevation incidents): 600 mg q.d.
Drug-related AE: abnormal hepatic function (group 2, all doses): 29%
Drug-related AE: fatigue (group 2, all doses): 33%
Drug-related AE: increase in CK levels (group 2, all doses): 50%
Drug-related AE: myalgia (group 2, all doses): 33%
Patients with at least one AE suspected to be related to sonidegib (group 2, n = 18): 75%
Patients with SAEs that led to drug discontinuation (in each group): four
Time to recovery of CK after interruption of drug (most cases): 1 month
Renal impairment or renal failure (patients with grade 3 or 4 CK elevation and high blood myoglobin): no patients experienced renal impairment or renal failure
CK re-elevation after restart with a 200 mg dose (three patients at 400 mg interrupted for grade 3 CK elevation): not observed
